Assay [1] has as its system S. aureus ATCC 33591 (Sa91). Kind of assay: MIC, broth microdilution with resazurin. The assay is classed as cell-based, Staphylococcus aureus. To be noted: for MIC: Staphylococcus aureus, ATCC33591, read-out: MIC Values Sa91. In outline:
(§1)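 CLSI broth microdilution. Strains were grown overnight at 35 °C on TSA or TSA with 5% sheep blood. Colonies were suspended in 0.9% saline to 0.5 McFarland, then diluted 1:100 in Mueller Hinton broth (about 1 × 10^6 CFU/mL). Test compound (2 mg/mL DMSO stock) was serially diluted 1:2 from 50 µg/mL final. Resazurin was added at 8 µg/mL final, and plates were incubated 35 °C for 20–24 h and read visually. MIC is the lowest concentration without the resazurin colour change. Each plate carried untreated, DMSO and antibiotic controls.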
On the technique in general: Broth dilution looks for growth in wells or tubes with falling amounts of substance.

For assay [2], the system named is S. aureus ATCC 33592 (Sa92). In words: MIC, broth microdilution with resazurin. The assay is classed as cell-based, Staphylococcus aureus. The note with it: for MIC: Staphylococcus aureus, ATCC33592, read-out: MIC Values Sa92. In outline: as §1
The test system of assay [3] is S. aureus BAA-2312 (Sa12). Kind of assay: MIC, broth microdilution with resazurin. It is filed as cell-based, Staphylococcus aureus. The note with it: for MIC: Staphylococcus aureus, BAA2312, read-out: MIC Values Sa12. In outline: as §1
Assay [4] deals with B. subtilis ATCC 6623 (Bs). Kind of assay: MIC, broth microdilution with resazurin. The assay is classed as cell-based. The note with it: NA = No Activity.
Assay [5] concerns S. aureus ATCC 25923 (Sa). Kind of assay: MIC, broth microdilution with resazurin. The assay is classed as cell-based, Staphylococcus aureus. To be noted: for MIC: Staphylococcus aureus, ATCC25923, read-out: MIC Values Sa. The gist of the method:
as §1

Assay [6] relates to S. aureus ATCC 700699 (Sa99). In words: MIC, broth microdilution with resazurin. It is filed as cell-based, Staphylococcus aureus. The note with it: for MIC: Staphylococcus aureus, ATCC700699, read-out: MIC Values Sa99. The gist of the method:
as §1

Assay [7] deals with S. epidermidis 700296 (Se). Kind of assay: MIC, broth microdilution with resazurin. The assay is classed as cell-based. The note with it: for MIC: Staphylococcus epidermidis, read-out: MIC Values Se.
Assay [8] deals with human embryonic kidney (HEK293) cell line. In words: In vitro cytotoxicity, resazurin viability. It is filed as cell-based. The note with it: HEK293, 24 h incubation. In outline: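 HEK293 cells were counted and seeded at 4000 per well. Test compound was serially diluted from 50 µg/mL, added in triplicate, and incubated 24 h. Resazurin (5%) was then added, and plates were incubated 4 and 6 h before reading. Viability was read as fluorescence at 544 nm excitation and 590 nm emission.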
For orientation: The colour change of resazurin is a common sign of viable cells or microbes.

Assay [9] has as its system three strains of A. baumannii. Kind of assay: MIC summarised in the text over the three A. baumannii strains. The assay is classed as cell-based, Acinetobacter baumannii. The gist of the method: as §1
In assay [10] the test system is A. baumannii ATCC 19606 (Type Strain, AB06). In words: MIC, broth microdilution with resazurin. It is filed as cell-based, Acinetobacter baumannii. The note with it: for MIC: Acinetobacter baumannii, ATCC19606, read-out: MIC Ab06. In outline: as §1
The test system of assay [11] is A. baumannii ATCC 747 (Ab47). Kind of assay: MIC, broth microdilution with resazurin. To be noted: for MIC: Acinetobacter baumannii, ATCC747, read-out: MIC Ab47. The assay is classed as cell-based, Acinetobacter baumannii. The gist of the method:
as §1

The test system of a further assay is A. baumannii ATCC 19606. Kind of assay: SYTO-9/propidium iodide. The assay is classed as cell-based, Acinetobacter baumannii. To be noted: compared with positive control Colistin 6.25 μg/mL.
The test system of assay [12] is tested Gram-positive strains (S. aureus incl. MRSA, S. epidermidis, B. subtilis). In words: MIC summarised in the text over the tested Gram-positive strains. The assay is classed as cell-based.
In assay [13] the test system is A. baumannii ATCC BAA-1605 (Ab05). In words: MIC, broth microdilution with resazurin. To be noted: NA = No Activity. It is filed as cell-based, Acinetobacter baumannii. The gist of the method: as §1
Setting [14] is: antibiotic-resistant strain, NA = No Activity.

Converted amounts (≈) assume the structure as drawn.

Take “4-[4-[(2,2-Dibenzylhydrazino)methyl]-3-(3-fluorophenyl)pyrazol-1-yl]benzoic Acid [Compound 7]”: the “MIC Values Sa91” value in [1] (setting [14]) was 6.25 µg/mL. Also, in [2] (setting [14]), the “MIC Values Sa92” value came to 3.125 µg/mL. For the same compound, the “MIC Values Sa12” value in [3] (setting [14]) was 6.25 µg/mL. In addition, the “MIC Values Bs” value in assay [4] turned out to be 1.56 µg/mL. Moreover, in assay [5] (antibiotic susceptible strain, NA = No Activity), the “MIC Values Sa” value came out at 12.5 µg/mL. In assay [6] (setting [14]), the “MIC Values Sa99” value came out at 3.125 µg/mL.
The term MIC denotes the smallest concentration in the dilution series that meets the test's criterion for growth inhibition. Consider `O=C(O)c1ccc(-n2cc(/C=N/N(c3ccccc3)c3ccccc3)c(-c3cccc(F)c3)n2)cc1` [Compound 5, 4-[4-[(E)-(Diphenylhydrazono)methyl]-3-(3-fluorophenyl)pyrazol-1-yl]benzoic Acid], for which the MIC came out at 3.12 µg/mL (≈ 6.56 µM) in assay [1]; 0.78 µg/mL (≈ 1.64 µM) in [2]; 3.12 µg/mL (≈ 6.56 µM) in assay [7]; 3.12 µg/mL (≈ 6.56 µM) in assay [3]; 3.12 µg/mL (≈ 6.56 µM) in assay [5]; 1.56 µg/mL (≈ 3.27 µM) in assay [6]. Further, the IC50 result in assay [8] is recorded as “High IC50 values”.
On to `O=C(O)c1ccc(-n2cc(/C=N/Nc3cccc(Cl)c3)c(-c3cccc(F)c3)n2)cc1` [Compound 8, 4-[4-[(E)-[(3-Chlorophenyl)hydrazono]methyl]-3-(3-fluorophenyl)pyrazol-1-yl]benzoic Acid], for which the minimum inhibitory concentration (MIC) is 12.5 µg/mL (≈ 28.7 µM) in assay [1]; 6.25 µg/mL (≈ 14.4 µM) in assay [10]; 6.25 µg/mL (≈ 14.4 µM) in assay [2]; 12.5 µg/mL (≈ 28.7 µM) in assay [7]; 12.5 µg/mL (≈ 28.7 µM) in [3]; 12.5 µg/mL (≈ 28.7 µM) in [11]. Besides, the MIC in assay [5] is 6.25 µg/mL (≈ 14.4 µM); in assay [6], 3.12 µg/mL (≈ 7.19 µM). Further, the “activity against A. baumannii strains (in words)” value in [9] is on record as “moderate activity”.
Consider `O=C(O)c1ccc(-n2cc(/C=N/Nc3cccc(Br)c3)c(-c3cccc(F)c3)n2)cc1` [Compound 9, 4-[4-[(E)-[(3-Bromophenyl)hydrazono]methyl]-3-(3-fluorophenyl)pyrazol-1-yl]benzoic Acid], for which the MIC came to 12.5 µg/mL (≈ 26.1 µM) in [1]; 6.25 µg/mL (≈ 13 µM) in [10]; 6.25 µg/mL (≈ 13 µM) in assay [2]; 12.5 µg/mL (≈ 26.1 µM) in assay [7]; 12.5 µg/mL (≈ 26.1 µM) in assay [3]; 12.5 µg/mL (≈ 26.1 µM) in [11]. Further, the values for the MIC in assay [5] and in [6] were 12.5 µg/mL (≈ 26.1 µM) and 3.12 µg/mL (≈ 6.52 µM), respectively. For the same compound, the “activity against A. baumannii strains (in words)” value in [9] was “moderate activity”.
On to `O=C(O)c1ccc(-n2cc(/C=N/Nc3ccc(Br)cc3)c(-c3cccc(F)c3)n2)cc1` [Compound 10, 4-[4-[(E)-[(4-Bromophenyl)hydrazono]methyl]-3-(3-fluorophenyl)pyrazol-1-yl]benzoic Acid], for which the MIC was 12.5 µg/mL (≈ 26.1 µM) in assay [1]; 3.12 µg/mL (≈ 6.52 µM) in [10]; 6.25 µg/mL (≈ 13 µM) in assay [2]; 12.5 µg/mL (≈ 26.1 µM) in [7]; 12.5 µg/mL (≈ 26.1 µM) in assay [3]; 6.25 µg/mL (≈ 13 µM) in [11]. The figures for the minimum inhibitory concentration (MIC) in assay [5] and in assay [6] were 12.5 µg/mL (≈ 26.1 µM) and 6.25 µg/mL (≈ 13 µM), respectively. In [9], the “activity against A. baumannii strains (in words)” value is given as “moderate activity”.
For `O=C(O)c1ccc(-n2cc(/C=N/Nc3ccc(Cl)cc3Cl)c(-c3cccc(F)c3)n2)cc1` [Compound 12, 4-[4-[(E)-[(2,4-Dichlorophenyl)hydrazono]methyl]-3-(3-fluorophenyl)pyrazol-1-yl]benzoic Acid], the minimal inhibitory concentration (MIC) in assay [1] is 3.12 µg/mL (≈ 6.66 µM); in assay [2] it was 0.39 µg/mL (≈ 0.831 µM); in [7], 3.12 µg/mL (≈ 6.66 µM); in assay [3], 3.12 µg/mL (≈ 6.66 µM); in assay [5], 3.12 µg/mL (≈ 6.66 µM); in assay [6], 0.78 µg/mL (≈ 1.66 µM). Also, the IC50 result in assay [8] is “High IC50 values”.
Take `CN1CCN(/N=C/c2cn(-c3ccc(C(=O)O)cc3)nc2-c2cccc(F)c2)CC1` [Compound 21, 4-[3-(3-Fluorophenyl)-4-[(E)-(4-methylpiperazin-1-yl)iminomethyl]pyrazol-1-yl]benzoic Acid]: the “membrane disruption ability (ratio of PI to SYTO-9 signals)” value in the assay with A. baumannii ATCC 19606 is “better membrane disruption ability than the positive control”. Moreover, the “activity against the tested strains (in words)” value in assay [12] is on record as “completely ceased the activity”.
Consider `CN(/N=C/c1cn(-c2ccc(C(=O)O)cc2)nc1-c1ccc(F)cc1)c1ccccc1` [Compound 22, 4-[3-(4-Fluorophenyl)-4-[(E)-[methyl(phenyl)hydrazono]methyl]pyrazol-1-yl]benzoic Acid], for which the minimal inhibitory concentration (MIC) was 12.5 µg/mL (≈ 30.2 µM) in [1]; 6.25 µg/mL (≈ 15.1 µM) in [2]; 12.5 µg/mL (≈ 30.2 µM) in [7]; 12.5 µg/mL (≈ 30.2 µM) in assay [5]; 12.5 µg/mL (≈ 30.2 µM) in assay [6]. In the assay with A. baumannii ATCC 19606, the “membrane disruption ability (ratio of PI to SYTO-9 signals)” value was “better membrane disruption ability than the positive control”. Moreover, the “activity against the tested strains (in words)” value in [12] was “moderate activity”.
Take `O=C(O)c1ccc(-n2cc(/C=N/N(c3ccccc3)c3ccccc3)c(-c3ccc(F)cc3)n2)cc1` [Compound 23, 4-[4-[(E)-(Diphenylhydrazono)methyl]-3-(4-fluorophenyl)pyrazol-1-yl]benzoic Acid]: the MIC stood at 0.78 µg/mL (≈ 1.64 µM) in assay [2], 3.12 µg/mL (≈ 6.56 µM) in assay [3], 1.56 µg/mL (≈ 3.27 µM) in assay [5] and 1.56 µg/mL (≈ 3.27 µM) in [6]. For the same compound, the “MIC Values Se” value in assay [7] (NA = No Activity) is listed as “no activity”. For the same compound, the “MIC Values Bs” value in assay [4] (Table 2) was found to be 1.56 µg/mL (≈ 3.27 µM). Besides, the IC50 entry in [8] is recorded as “High IC50 values”.
As for Colistin [reference compound], the “MIC Ab06” value in [10] (NA = No Activity) worked out at 3.125 µg/mL. In addition, the “MIC Ab05” value in assay [13] was 3.125 µg/mL. Also, the “MIC Ab47” value in assay [11] (NA = No Activity) was found to be 1.56 µg/mL.

Values taken from article PMC6733178 (ACS Omega, 2019).
